{"source": "PubChem BioAssay AID588687", "about": "(Southern Research Specialized Biocontainment Screening …, 2011)", "note": "Active and inactive are the calls of the source.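 Rule for the calls: active = inhibition of 30% or more at any tested concentration; inactive = the rest.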"}
{"tested_on": "M18 aspartyl aminopeptidase (Plasmodium falciparum 3D7)", "test": "P. falciparum M18 aminopeptidase activity inhibition – biochemical, QFRET fluorogenic substrate, counter-screen for PfM1 aminopeptidase inhibitor project, dose response (AID 588687)", "settings": "recombinant PfM18AAP, H-Glu-NHMec fluorogenic cleavage; series mostly up to 100 µM", "how_it_was_run": "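System: recombinant P. falciparum PFM18AAP enzyme. Times: reaction time 90 min, room temperature. Dosing: 10 twofold doses, top 100 µM, 2% DMSO. Signal: fluorescence of released leaving group, excitation 370 nm, emission 460 nm. Also added: H-Glu-NHMec fluorogenic peptide substrate at 0.1 mM final.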"}
{"smiles": "CC(C)(C)c1ccc(-c2ccc(S(=O)(=O)N3CCC(C(=O)NCc4ccc5c(c4)OCO5)CC3)s2)cc1", "outcome": "inactive"}
{"smiles": "CC[C@H](C)[C@H](NS(=O)(=O)c1cccs1)C(=O)NCc1ccc(F)cc1", "outcome": "inactive"}
{"smiles": "CC[C@H](C)[C@H](NS(=O)(=O)c1ccc(Br)s1)C(=O)O", "outcome": "inactive"}
{"smiles": "CC[C@H](C)[C@H](NC(=O)c1ccc([N+](=O)[O-])cc1)C(=O)NCc1ccc(F)cc1", "outcome": "inactive"}
{"smiles": "CN(C)c1ccc(CNC(=O)C2CCN(S(=O)(=O)c3ccc(Br)s3)CC2)cc1", "outcome": "inactive"}
{"smiles": "CC[C@H](C)[C@H](NC(=O)c1ccc([N+](=O)[O-])cc1)C(=O)NCc1ccccc1", "outcome": "inactive"}
{"smiles": "O=C(NCc1ccc2c(c1)OCO2)C1CCN(S(=O)(=O)c2ccc(-c3cccc(F)c3)s2)CC1", "outcome": "inactive"}
{"smiles": "COc1ccc(-c2ccc(S(=O)(=O)N3CCC(C(=O)NCc4ccc5c(c4)OCO5)CC3)s2)cc1", "outcome": "inactive"}
{"smiles": "O=C(NCc1ccc2c(c1)OCO2)C1CCN(S(=O)(=O)c2ccc(-c3ccccc3)s2)CC1", "outcome": "inactive"}
{"smiles": "CC[C@H](C)[C@H](NS(=O)(=O)c1ccc(Br)s1)C(=O)NCc1ccc(C(F)(F)F)cc1", "outcome": "inactive"}
{"smiles": "O=C(NCc1ccc2c(c1)OCO2)C1CCN(S(=O)(=O)c2ccc(-c3cncc4ccccc34)s2)CC1", "outcome": "inactive"}
{"smiles": "CC[C@H](C)[C@H](NC(=O)c1ccc(C(C)(C)C)cc1)C(=O)NCc1ccc(C(F)(F)F)cc1", "outcome": "inactive"}
{"smiles": "O=C(NCc1ccc2c(c1)OCO2)C1CCN(S(=O)(=O)c2ccc(-c3ccc(F)cc3)s2)CC1", "outcome": "inactive"}
{"smiles": "CC[C@H](C)[C@H](NS(=O)(=O)c1ccc(Br)s1)C(=O)NCc1ccc(F)cc1", "outcome": "inactive"}
{"smiles": "CC(=O)Nc1cccc(-c2ccc(S(=O)(=O)N3CCC(C(=O)NCc4ccc5c(c4)OCO5)CC3)s2)c1", "outcome": "inactive"}
{"smiles": "COc1cccc(-c2ccc(S(=O)(=O)N3CCC(C(=O)NCc4ccc5c(c4)OCO5)CC3)s2)c1", "outcome": "inactive"}
{"smiles": "CC[C@H](C)[C@H](NC(=O)c1ccc([N+](=O)[O-])cc1)C(=O)NCc1ccc(C(F)(F)F)cc1", "outcome": "inactive"}
